14 molecules from publication PMC5299035 (Drug development research, 2016) can be followed below.

What all share (type): cell-based
The subject of assay [1] is human neutrophils. Briefly: Ca2+ mobilization assay in human neutrophils. The settings on record: Homo sapiens, Neutrophil, read-out: Ca2+ flux human neutrophils EC50. Put shortly:
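Neutrophils from healthy donors were purified by dextran sedimentation, Histopaque 1077 gradient and hypotonic red-cell lysis (>95% pure, >98% viable). After Fluo-4 AM loading (1.25 μg/mL final, 30 min, 37 °C, dark), cells were seeded at 2 × 10^5/well in HBSS with Ca2+/Mg2+. Fluorescence (485/538 nm) was tracked every 5 s for 240 s at room temperature. Maximum change over baseline was normalised, and EC50 came from a 5-6-point nonlinear fit.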
(Calcium assays in cells follow changes in intracellular calcium, usually with a dye or a luminescent sensor.)

Assay [2] deals with T1, FPR2 (Homo sapiens, UniProt P25090).
T1 sequence (P25090 1-351): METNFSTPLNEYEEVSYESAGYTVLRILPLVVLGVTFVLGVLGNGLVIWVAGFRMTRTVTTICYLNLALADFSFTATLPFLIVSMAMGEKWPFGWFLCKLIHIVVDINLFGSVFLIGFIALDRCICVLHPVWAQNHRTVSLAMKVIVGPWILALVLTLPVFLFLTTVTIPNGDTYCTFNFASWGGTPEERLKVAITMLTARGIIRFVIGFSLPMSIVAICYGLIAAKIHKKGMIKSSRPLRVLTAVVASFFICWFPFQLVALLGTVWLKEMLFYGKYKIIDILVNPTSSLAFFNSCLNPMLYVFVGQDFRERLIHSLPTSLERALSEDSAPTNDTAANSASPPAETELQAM
Briefly: Ca2+ mobilization assay in FPR2-HL60 cells. The settings on record: for Emax: read-out: Ca2+ flux FPR2-HL60 efficacy. Put shortly: (§1)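 FPR2- or FPR3-transfected HL60 cells were grown in RPMI 1640 with 10% heat-inactivated FCS and G418 1 mg/mL. Cells were loaded with Fluo-4 AM (1.25 μg/mL final) for 30 min at 37 °C in the dark, washed, and seeded at 2 × 10^5 cells/well in HBSS+. Fluorescence (ex 485/em 538 nm) was read every 5 s for 240 s at room temperature. Peak rise over baseline was normalised to the reference agonist. EC50 came from 5-6-point nonlinear regression over three independent experiments.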

For assay [3], the target named is T2, FPR1 (Homo sapiens, UniProt P21462).
T2 sequence (P21462 1-350): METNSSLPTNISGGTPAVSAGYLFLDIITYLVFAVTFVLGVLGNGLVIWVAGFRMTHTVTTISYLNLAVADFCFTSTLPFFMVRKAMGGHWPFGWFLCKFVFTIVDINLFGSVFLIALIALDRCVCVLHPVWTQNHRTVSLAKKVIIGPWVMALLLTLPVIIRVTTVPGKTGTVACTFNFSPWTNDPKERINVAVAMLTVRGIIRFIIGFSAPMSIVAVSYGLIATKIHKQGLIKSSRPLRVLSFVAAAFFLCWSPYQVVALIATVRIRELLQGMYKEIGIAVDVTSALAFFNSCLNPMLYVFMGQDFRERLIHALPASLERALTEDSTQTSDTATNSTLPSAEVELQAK
Briefly: Ca2+ mobilization assay in FPR1-HL60 cells. The note with it: for Emax: read-out: Ca2+ flux FPR1-HL60 efficacy. Summed up: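 FPR1-transfected HL60 cells were grown in RPMI 1640 with 10% heat-inactivated FCS, 10 mM HEPES and G418 (1 mg/mL). Cells were loaded with Fluo-4 AM (1.25 μg/mL final) for 30 min at 37 °C in the dark, then washed and seeded in HBSS+ at 2 × 10^5 cells/well. Fluorescence (485/538 nm) was read every 5 s for 240 s at room temperature after compound addition. Peak rise over baseline was set against 5 nM fMLF (100%). EC50 came from nonlinear regression of 5-6-point curves, mean of three independent experiments. No activity meant no response within 2 min (limits: efficacy >20%, EC50 <50 μM).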

For assay [4], the target named is T3, FPR3 (Homo sapiens, UniProt P25089).
T3 sequence (P25089 1-353): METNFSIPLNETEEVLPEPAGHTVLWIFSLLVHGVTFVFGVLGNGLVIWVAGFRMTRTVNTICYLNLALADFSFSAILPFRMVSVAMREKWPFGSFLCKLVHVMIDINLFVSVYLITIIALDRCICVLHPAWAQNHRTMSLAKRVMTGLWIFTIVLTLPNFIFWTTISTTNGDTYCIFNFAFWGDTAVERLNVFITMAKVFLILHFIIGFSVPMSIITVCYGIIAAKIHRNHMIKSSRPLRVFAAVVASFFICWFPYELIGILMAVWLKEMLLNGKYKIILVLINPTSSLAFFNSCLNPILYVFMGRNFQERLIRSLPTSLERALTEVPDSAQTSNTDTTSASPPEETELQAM
The assay can be described thus: Ca2+ mobilization assay in FPR3-HL60 cells. The settings on record: for Emax: read-out: Ca2+ flux FPR3-HL60 efficacy. Put shortly: as §1

The subject of assay [5] is mouse neutrophils. The assay can be described thus: Ca2+ mobilization assay in mouse neutrophils. The note with it: % of the response induced by 10 nM WKYMVm. Summed up:
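Bone marrow was flushed from BALB/c mouse tibias and femurs and separated on a Percoll gradient (45/50/55/62/81%, 1600g, 30 min, 10 °C). Red cells were removed over Histopaque 1119. Neutrophils were loaded with Fluo-4 AM (1.25 μg/mL final) for 30 min at 37 °C, seeded in HBSS+ at 2 × 10^5 cells/well, and read at 485/538 nm every 5 s for 240 s at room temperature. Responses were normalized to 10 nM WKYMVm. EC50 came from nonlinear regression of 5-6-point curves, three experiments.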

What is called EC50 is the concentration that produces a half-maximal response. With `CCc1c(C)nn(CC(=O)Nc2ccc(Br)cc2)c(=O)c1Cc1cccc(OC)c1` [4c, N-(4-Bromophenyl)-2-[4-ethyl-5-(3-methoxybenzyl)-3-methyl-6-oxopyridazin-1(6H)-yl]acetamide], the half-maximal effective concentration (EC50) in assay [1] stood at 1.2 ± 0.3 µM; in assay [4], 4.1 ± 1.7 µM. Besides, the Emax in assay [2] is 100%; in assay [3], 120%; in assay [4], 100%.
On to `CCCc1c(C)nn(CC(=O)Nc2ccc(Br)cc2)c(=O)c1Cc1cccc(OC)c1` [4d, N-(4-Bromophenyl)-2-[5-(3-methoxybenzyl)-3-methyl-6-oxo-4-propylpyridazin-1(6H)-yl]acetamide], for which the 50% effective concentration (EC50) in assay [1] came to 3.2 ± 1.2 µM; in assay [4], 3.4 ± 0.76 µM. In addition, the Emax in assay [2] is 90%; in assay [3] it was 115%; in assay [4] it was 65%.
For `CCCCc1c(C)nn(CC(=O)Nc2ccc(Br)cc2)c(=O)c1Cc1cccc(OC)c1` [4e, N-(4-Bromophenyl)-2-[4-butyl-5-(3-methoxybenzyl)-3-methyl-6-oxopyridazin-1(6H)-yl]acetamide], the EC50 in assay [1] worked out at 2.7 ± 0.7 µM. In assay [2], the Emax is 90%.
Regarding `Cc1cc(=O)n(CC(=O)Nc2ccc(Br)cc2)nc1C` [7a, N-(4-Bromophenyl)-2-[3,4-dimethyl-6-oxopyridazin-1(6H)-yl]acetamide], the “Ca2+ flux mouse neutrophils efficacy” value in assay [5] stood at 70%. Besides, the results for the concentration giving a half-maximal response (EC50) in assay [1], in assay [2] and in assay [3] were 2 ± 0.29 µM, 0.51 ± 0.19 µM and 5.7 ± 2.1 µM, respectively. In addition, the values for the Emax in assay [2] and in assay [3] were 90% and 110%, respectively.
Consider `Cc1nn(CC(=O)Nc2ccc(Br)cc2)c(=O)cc1-c1ccccc1` [7b, N-(4-Bromophenyl)-2-[3-methyl-6-oxo-4-phenylpyridazin-1(6H)-yl]acetamide], for which, in assay [5], the “Ca2+ flux mouse neutrophils efficacy” value amounted to 75%. Moreover, the 50% effective concentration (EC50) in assay [1] amounted to 0.2 ± 0.056 µM; in assay [2] it was 0.15 ± 0.052 µM; in assay [4], 0.97 ± 0.23 µM. The Emax in assay [2] was 115%; in assay [4], 95%.
With `CC(=O)c1sc(=O)n(CC(=O)Nc2ccc(Br)cc2)c1C` [9a, 2-(5-Acetyl-4-methyl-2-oxo-thiazol-3-yl)-N-(4-bromophenyl)acetamide], the EC50 in assay [1] worked out at 12.2 ± 2.5 µM; in assay [2], 5.8 ± 1.4 µM; in assay [3] it was 8.9 ± 1.9 µM. The figures for the Emax in assay [2] and in assay [3] were 60% and 75%, respectively.
For `Cc1csc(=O)n1CC(=O)Nc1ccc(Br)cc1` [9b, N-(4-Bromophenyl)-2-(4-methyl-2-oxo-thiazol-3-yl)acetamide], the EC50 stood at 10.7 ± 2.3 µM in assay [1], 4.1 ± 1.1 µM in assay [2], 12.4 ± 2.6 µM in assay [3] and 27.8 ± 3.2 µM in assay [4]. For the same molecule, the Emax in assay [2] is 80%; in assay [3], 70%; in assay [4], 85%.
In the case of `O=C(Cn1c(-c2ccccc2)csc1=O)Nc1ccc(Br)cc1` [9c, N-(4-Bromophenyl)-2-(2-oxo-4-phenyl-thiazol-3-yl)acetamide], the EC50 in assay [1] amounted to 6 ± 1.5 µM; in assay [2], 2.1 ± 0.6 µM; in assay [3] it was 1.8 ± 0.6 µM; in assay [4] it was 19.7 ± 2.4 µM. Also, the Emax is 95% in assay [2], 100% in assay [3] and 135% in assay [4].
`COc1cccc(-c2csc(=O)n2CC(=O)Nc2ccc(Br)cc2)c1` [9d, N-(4-Bromophenyl)-2-[4-(3-methoxyphenyl)-2-oxothiazol-3-yl]-acetamide]: the concentration for a half-maximal effect (EC50) in assay [1] was found to be 1.3 ± 0.3 µM; in assay [4] it was 5.1 ± 1.7 µM. Also, the values for the Emax in assay [2], in assay [3] and in assay [4] were 120%, 90% and 100%, respectively.
With `COc1ccc(-c2csc(=O)n2CC(=O)Nc2ccc(Br)cc2)cc1` [9e, N-(4-Bromophenyl)-2-[4-(4-methoxyphenyl)-2-oxothiazol-3-yl]acetamide], the EC50 in assay [1] turned out to be 7.4 ± 2.3 µM; in assay [2] it was 1.8 ± 0.16 µM; in assay [3], 2.6 ± 0.6 µM; in assay [4] it was 36.1 ± 3.3 µM. Further, the Emax was 100% in assay [2], 110% in assay [3] and 85% in assay [4].
On to `O=C(Cn1c(-c2cccc(Cl)c2)csc1=O)Nc1ccc(Br)cc1` [9f, N-(4-Bromophenyl)-2-[4-(3-chlorophenyl)-2-oxothiazol-3-yl]acetamide], for which the EC50 amounted to 11.1 ± 2.8 µM in assay [1], 3 ± 0.7 µM in assay [2], 6 ± 1.7 µM in assay [3] and 32.2 ± 3.6 µM in assay [4]. Further, the Emax in assay [2] was 110%; in assay [3], 75%; in assay [4], 75%.
For `O=C(Cn1c(-c2ccc(Cl)cc2)csc1=O)Nc1ccc(Br)cc1` [9g, N-(4-Bromophenyl)-2-[4-(4-chlorophenyl)-2-oxothiazol-3-yl]acetamide], the EC50 in assay [1] is 12.2 ± 3.1 µM. In addition, the Emax in assay [2] and in assay [3] was 75% in each case.
Turning to `O=C(Cn1c(-c2ccc([N+](=O)[O-])cc2)csc1=O)Nc1ccc(Br)cc1` [9h, N-(4-Bromophenyl)-2-[4-(4-nitrophenyl)-2-oxothiazol-3-yl]acetamide], the EC50 in assay [1] amounted to 1.5 ± 0.4 µM. The Emax in assay [3] was 60%.
On to `Nc1ccc(-c2csc(=O)n2CC(=O)Nc2ccc(Br)cc2)cc1` [compound 10, 2-[4-(4-Aminophenyl)-2-oxothiazol-3-yl]-N-(4-bromophenyl)acetamide], for which the half-maximal effective concentration (EC50) in assay [1] is 36.1 ± 3.9 µM; in assay [2] it was 14.7 ± 3.7 µM; in assay [3], 34.9 ± 4.2 µM. Also, the Emax was 65% in assay [2] and 80% in assay [3].
